In ChEMBL document CHEMBL2057168, “(1aR,5aR)1a,3,5,5a-Tetrahydro-1H-2,3-diaza-cyclopropa[a]pentalene-4-carboxylic acid (MK-1903): a potent GPR109a agonist that lowers free fatty acids in humans” (J Med Chem, 2012):
The source made the active and inactive calls. The calls are words filed in the database; no cut-off is given here.

Columns and labels:
[1] = Volume of distribution in Sprague-Dawley rat at 2 mg/kg, iv; type: ADME, organism-based; design: dose 2 mg/kg, route intravenous; settings: in vivo
Method in brief: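 Male Sprague–Dawley rats dosed iv at 2 mg/kg in 80% PEG400/20% phosphate buffered saline. Jugular vein blood was serially sampled over 24 h, and plasma was prepared from sodium heparin blood. Plasma was analysed by HPLC/MS/MS (LLOQ 1 ng/mL, ULOQ 2000 ng/mL).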

[2] = Cmax in human at titreated po dose administered from day 1 to 4 followed by 200 mg, po QD administered up to day 11 measured on day 4; type: ADME, organism-based; design: dose 200 mg, route oral; settings: in vivo
Method in brief: (§1)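 Healthy male volunteers took part in a double-blind, randomized, placebo-controlled dose-escalation study, with cohorts of 8 (6 on drug, 2 on placebo). Each subject got an oral dose on day 1, then a 2-day washout, then dosing on days 4–11. The 200 mg qd group was titrated over days 1–4. Venous plasma was sampled predose and 0.5–12 h postdose on days 1, 4 and 11, and predose on days 5–10 for troughs.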

Homo sapiens [3] = assay: Activation of GPR109a receptor in human assessed as PGD2 metabolite level in urine at 10 to >10 mg, po; type: functional, organism-based
[4] = Tmax in human at 175 mg, po QID administered on day 1 followed by 2-days wash out period after which dosing continued up to day 11 measured on day 4; type: ADME, organism-based; settings: in vivo
Method in brief: (§2)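 Double-blind, placebo-controlled, randomized multiple oral dose study in healthy male volunteers (cohorts of eight; six active, two placebo). Dose given on day 1, then a two-day washout, then dosing days 4–11; for the QD arm, subjects were titrated over days 1–4. Venous plasma sampled predose and 0.5, 1, 1.5, 2, 4, 6, 8, 10, 12 h postdose on days 1, 4 and 11. Tmax reported as median (min–max).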

Rhesus monkey = assay: Dose normalized Cmax in po dosed rhesus monkey; type: ADME, organism-based, Macaca mulatta; settings: in vivo
[5] = Plasma clearance in Sprague-Dawley rat at 2 mg/kg, iv; type: ADME, organism-based; design: dose 2 mg/kg, route intravenous
Method in brief: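 Male Sprague-Dawley rats were dosed at 10 mg/kg po or 2 mg/kg iv in 80% PEG400/20% phosphate-buffered saline, fasted overnight before the oral dose. Jugular blood was sampled serially from 0.25 to 21 h over 24 h, and heparinized plasma was prepared. Drug was assayed by HPLC/MS/MS (quantitation range 1–2000 ng/mL).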

[6] = Tmax in human at 100 mg, po BID administered on day 1 followed by 2-day wash out period after which dosing continued up to day 11 measured on day 4; type: ADME, organism-based; settings: in vivo; method in brief: as §2
Mus musculus = assay: Dose normalized AUC in po dosed mouse; type: ADME, organism-based; settings: in vivo
[7] = Tmax in human at 50 mg, po BID administered on day 1 followed by 2-day wash out period after which dosing continued up to day 11 measured on day 1; type: ADME, organism-based; settings: in vivo; method in brief: as §2
[8] = Cmax in human at 175 mg, po QID administered on day 1 followed by 2-days wash out period after which dosing continued up to day 11 measured on day 11; type: ADME, organism-based; design: dose 175 mg, route oral; settings: in vivo; method in brief: as §1
Homo sapiens [9] = assay: Antidyslipidemic activity in human assessed as decrease in free fatty acid level 50 to 150 mg, po BID administered on day 1 followed by 2-days wash out period after which dosing continued up to day 11 measured on day 4 and 11; type: functional, organism-based
Method in brief: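 Healthy male volunteers in a randomized, double-blind, placebo-controlled multiple-dose study, six active and two placebo subjects per cohort. Oral dosing on day 1, two-day washout, then days 4–11, with titration over days 1–4 for the qd arm.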

[10] = Cmin in human at 150 mg, po TID administered on day 1 followed by 2-days wash out period after which dosing continued up to day 11 measured on day 1 at 8 hrs; type: ADME, organism-based; settings: in vivo, read-out: Cmin; method in brief: as §1
[11] = Tmax in human at 150 mg, po TID administered on day 1 followed by 2-days wash out period after which dosing continued up to day 11 measured on day 11; type: ADME, organism-based; settings: in vivo; method in brief: as §2
[12] = Tmax in human at 150 mg, po BID administered on day 1 followed by 2-day wash out period after which dosing continued up to day 11 measured on day 11; type: ADME, organism-based; settings: in vivo; method in brief: as §2
[13] = Tmax in human at titreated po dose administered from day 1 to 4 followed by 200 mg, po QD administered up to day 11 measured on day 4; type: ADME, organism-based; settings: in vivo; method in brief: as §2
[14] = Apparent half life in human at 150 mg, po BID administered on day 1 followed by 2-day wash out period after which dosing continued up to day 11 measured on day 11; type: ADME, organism-based; settings: in vivo, read-out: t1/2(app) (converted)
Method in brief: (§3)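 Double-blind, placebo-controlled, randomized dose-escalation study in healthy male volunteers, six cohorts of eight (six active, two placebo). Oral dose on day 1, two-day washout, then dosing days 4–11; the 200 mg qd cohort was titrated over days 1–4. Venous blood taken predose and at 0.5–12 h on days 1, 4 and 11; plasma drug measured. τ 12 h (bid), 24 h (qd), 8 h (tid), 6 h (qid).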

Homo sapiens [15] = assay: Antidyslipidemic activity in dyslipidemia patient assessed as change in HDL-c level at 150 mg administered TID during four week study relative to control; type: functional
Rattus norvegicus = assay: Antidyslipedic activity in fasted Sprague-Dawley rat assessed as decrease in free fatty acid level at 0.01 to 100 mg/kg, po by NEFA C-free fatty acid assay; type: functional; design: scale not given: the % may be the effect or the level left; settings: dose mg/kg 0.01-100
Method in brief: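 Male Sprague-Dawley rats fasted, compound by oral gavage, serial plasma sampling after dosing for free fatty acids over a time course; vehicle-dosed control group.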

Homo sapiens [16] = assay: Antidyslipedic activity in human assessed as decrease in free fatty acid level at 50 to 200 mg, po administered as a single dose measured up to 8 hrs relative to placebo control; type: functional, organism-based
[17] = AUC (0 to 24 hrs) in human at titreated po dose administered from day 1 to 4 followed by 200 mg, po QD administered up to day 11 measured on day 11; type: ADME, organism-based; design: time < 24 hr, dose 200 mg, route oral; settings: plasma; method in brief: as §3
[18] = Drug excretion in human urine assessed as unchanged drug at 50 to 150 mg, po BID in administered on day 1 followed by 2-days wash out period after which dosing continued up to day 11; type: ADME, organism-based; settings: read-out: Ae
[19] = Blood clearance in mouse; type: ADME, organism-based; settings: whole blood
Method in brief: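 Pharmacokinetics across species; for mice, clearance determined in blood rather than plasma following dosing.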

Cytochrome P450 2C9 = Cytochrome P450 2C9 (Homo sapiens, UniProt P11712); assay: Activity at CYP2C9; type: ADME
Chain of Cytochrome P450 2C9 (P11712 whole entry): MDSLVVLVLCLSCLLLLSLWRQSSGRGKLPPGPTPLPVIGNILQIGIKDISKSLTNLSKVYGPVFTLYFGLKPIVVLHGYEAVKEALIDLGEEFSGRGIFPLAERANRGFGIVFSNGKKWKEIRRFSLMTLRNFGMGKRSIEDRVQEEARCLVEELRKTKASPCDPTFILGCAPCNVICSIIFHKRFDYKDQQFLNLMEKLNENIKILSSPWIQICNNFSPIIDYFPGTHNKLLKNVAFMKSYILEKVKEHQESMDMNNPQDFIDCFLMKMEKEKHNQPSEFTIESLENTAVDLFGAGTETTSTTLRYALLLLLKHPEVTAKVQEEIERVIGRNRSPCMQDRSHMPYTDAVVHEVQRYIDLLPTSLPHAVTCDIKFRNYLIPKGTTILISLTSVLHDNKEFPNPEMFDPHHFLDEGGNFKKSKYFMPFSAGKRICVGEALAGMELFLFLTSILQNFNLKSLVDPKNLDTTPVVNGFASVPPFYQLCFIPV

Canis familiaris = assay: Dose normalized Cmax in po dosed dog; type: ADME, organism-based, Canis lupus familiaris; settings: in vivo
[20] = Apparent half life in human at 100 mg, po BID administered on day 1 followed by 2-day wash out period after which dosing continued up to day 11 measured on day 11; type: ADME, organism-based; settings: in vivo, read-out: t1/2(app) (converted); method in brief: as §3
[21] = Cmin in human at titreated dose from day 1 to 4 followed by 200 mg, po QD administered up to day 11 measured on day 4 at 12 hrs; type: ADME, organism-based; settings: in vivo, read-out: Cmin; method in brief: as §1
[22] = Cmax in human at 150 mg, po BID administered on day 1 followed by 2-day wash out period after which dosing continued up to day 11 measured on day 4; type: ADME, organism-based; design: dose 150 mg, route oral; settings: in vivo; method in brief: as §1
[23] = AUC (0 to 24 hrs) in human at titreated po dose administered from day 1 to 4 followed by 200 mg, po QD administered up to day 11 measured on day 4; type: ADME, organism-based; design: dose 200 mg, time < 24 hr, route oral; settings: plasma; method in brief: as §3
[24] = Apparent half life in human at 175 mg, po QID administered on day 1 followed by 2-days wash out period after which dosing continued up to day 11 measured on day 11; type: ADME, organism-based; settings: in vivo, read-out: t1/2(app) (converted); method in brief: as §3

For `O=C(O)c1n[nH]c2c1C[C@H]1C[C@@H]21`, the Vd [1] was 0.53 L/kg, the Cmax [2] was 56.3 nM and the Activity (Homo sapiens [3]) was “Active”. It also gave a Tmax [4] of 1 h, a Cmax/dose (Rhesus monkey) of 5.1 µM·kg/mg and a clearance [5] of 17 mL/min/kg. It also gave a Tmax [6] of 1 h, an AUC/dose (Mus musculus) of 4.1 µM·kg·h/mg and a Tmax [7] of 1 h. The Cmax [8] was 56 nM, the Activity (Homo sapiens [9]) was “Active” and the concentration at 8 h [10] was 0.869 nM. The Tmax [11] was 1 h, the Tmax [12] was 1 h and the Tmax [13] was 1.5 h. The half-life [14] was 8.9 h, the Activity (Homo sapiens [15]) was 4.6% and the Activity (Rattus norvegicus) was 90%. The Activity (Homo sapiens [16]) was “Active”, the AUC at 24 h [17] was 0.119 µM·h and the dose excreted [18] was 70%. The clearance [19] was 10 mL/min/kg, the Activity (Cytochrome P450 2C9) was “Not Active” and the Cmax/dose (Canis familiaris) was 17.5 µM·kg/mg. It also gave a half-life [20] of 2.2 h, a concentration at 12 h [21] of 0.244 nM and a Cmax [22] of 31.7 nM. The AUC at 24 h [23] was 0.114 µM·h and the half-life [24] was 6 h.
